Laboratory results: ChEMBL document CHEMBL1649552 (2009)
Converted amounts (≈) assume the structure as drawn.

Tests used:
Type in all cases: functional
[1] = tested on: Proteus mirabilis; assay: Antibacterial activity against Proteus mirabilis assessed as intermediate isolates by CLSI M100-S17 method
[2] = tested on: Klebsiella pneumoniae; assay: Antibacterial activity against Klebsiella pneumoniae assessed as susceptible isolates by CLSI M100-S17 method
[3] = tested on: Pseudomonas aeruginosa; assay: Antibacterial activity against Pseudomonas aeruginosa assessed as resistant isolates by CLSI M100-S17 method
[4] = tested on: Acinetobacter baumannii; assay: Antibacterial activity against Acinetobacter baumannii by CLSI M100-S17 method
[5] = tested on: Serratia marcescens; assay: Antibacterial activity against Serratia marcescens assessed as susceptible isolates by CLSI M100-S17 method
[6] = tested on: Proteus mirabilis; assay: Antibacterial activity against Proteus mirabilis by CLSI M100-S17 method
[7] = tested on: Klebsiella pneumoniae; assay: Antibacterial activity against Klebsiella pneumoniae by CLSI M100-S17 method
[8] = tested on: Serratia marcescens; assay: Antibacterial activity against Serratia marcescens assessed as intermediate isolates by CLSI M100-S17 method
[9] = tested on: Enterobacter cloacae; assay: Antibacterial activity against Enterobacter cloacae assessed as susceptible isolates by CLSI M100-S17 method
[10] = tested on: Acinetobacter baumannii; assay: Antibacterial activity against Acinetobacter baumannii assessed as intermediate isolates by CLSI M100-S17 method
[11] = tested on: Acinetobacter baumannii; assay: Antibacterial activity against Acinetobacter baumannii assessed as susceptible isolates by CLSI M100-S17 method
[12] = tested on: Escherichia coli; assay: Antibacterial activity against Escherichia coli assessed as intermediate isolates by CLSI M100-S17 method
[13] = tested on: Klebsiella oxytoca; assay: Antibacterial activity against Klebsiella oxytoca assessed as intermediate isolates by CLSI M100-S17 method
[14] = tested on: Escherichia coli; assay: Antibacterial activity against Escherichia coli assessed as susceptible isolates by CLSI M100-S17 method
[15] = tested on: Escherichia coli; assay: Antibacterial activity against Escherichia coli by CLSI M100-S17 method
[16] = tested on: Acinetobacter baumannii; assay: Antibacterial activity against Acinetobacter baumannii assessed as resistant isolates by CLSI M100-S17 method
[17] = tested on: Enterobacter cloacae; assay: Antibacterial activity against Enterobacter cloacae assessed as intermediate isolates by CLSI M100-S17 method
[18] = tested on: Stenotrophomonas maltophilia; assay: Antibacterial activity against Stenotrophomonas maltophilia by CLSI M100-S17 method
[19] = tested on: Pseudomonas aeruginosa; assay: Antibacterial activity against Pseudomonas aeruginosa assessed as intermediate isolates by CLSI M100-S17 method
[20] = tested on: Pseudomonas aeruginosa; assay: Antibacterial activity against Pseudomonas aeruginosa assessed as susceptible isolates by CLSI M100-S17 method
[21] = tested on: Klebsiella oxytoca; assay: Antibacterial activity against Klebsiella oxytoca by CLSI M100-S17 method
[22] = tested on: Enterobacter cloacae; assay: Antibacterial activity against Enterobacter cloacae by CLSI M100-S17 method
[23] = tested on: Pseudomonas aeruginosa; assay: Antibacterial activity against Pseudomonas aeruginosa by CLSI M100-S17 method
[24] = tested on: Klebsiella pneumoniae; assay: Antibacterial activity against Klebsiella pneumoniae assessed as intermediate isolates by CLSI M100-S17 method
[25] = tested on: Proteus mirabilis; assay: Antibacterial activity against Proteus mirabilis assessed as susceptible isolates by CLSI M100-S17 method
[26] = tested on: Klebsiella oxytoca; assay: Antibacterial activity against Klebsiella oxytoca assessed as susceptible isolates by CLSI M100-S17 method
[27] = tested on: Moraxella catarrhalis; assay: Antibacterial activity against Moraxella catarrhalis by CLSI M100-S17 method
[28] = tested on: Serratia marcescens; assay: Antibacterial activity against Serratia marcescens by CLSI M100-S17 method
[29] = tested on: Enterobacter cloacae; assay: Antibacterial activity against Enterobacter cloacae assessed as resistant isolates by CLSI M100-S17 method in presence of Tazobactam
Method in brief: (§1)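 Clinical isolates were tested by CLSI broth microdilution in frozen, in-house-prepared 96-well panels of the test agent and comparator agents. MICs were read and classed as susceptible, intermediate or resistant using CLSI M100-S17 breakpoints. The value is the share of isolates in each category.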

[30] = tested on: Pseudomonas aeruginosa; assay: Antibacterial activity against Pseudomonas aeruginosa assessed as resistant isolates by CLSI M100-S17 method in presence of Tazobactam; method in brief: as §1
[31] = tested on: Proteus mirabilis; assay: Antibacterial activity against Proteus mirabilis by CLSI M100-S17 method in presence of Tazobactam
Method in brief: (§2)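 CLSI broth microdilution on clinical isolates, using frozen in-house-prepared panels of test and comparator agents. MICs were read after 20 to 24 h incubation at 35°C in ambient air. Susceptible/intermediate categories were assigned by CLSI M100-S17 guidelines.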

[32] = tested on: Serratia marcescens; assay: Antibacterial activity against Serratia marcescens by CLSI M100-S17 method in presence of Tazobactam; method in brief: as §2
[33] = tested on: Acinetobacter baumannii; assay: Antibacterial activity against Acinetobacter baumannii assessed as susceptible isolates by CLSI M100-S17 method in presence of Tazobactam; method in brief: as §2
[34] = tested on: Escherichia coli; assay: Antibacterial activity against Escherichia coli by CLSI M100-S17 method in presence of Tazobactam; method in brief: as §2
[35] = tested on: Klebsiella oxytoca; assay: Antibacterial activity against Klebsiella oxytoca assessed as susceptible isolates by CLSI M100-S17 method in presence of Tazobactam; method in brief: as §2
[36] = tested on: Enterobacter cloacae; assay: Antibacterial activity against Enterobacter cloacae assessed as intermediate isolates by CLSI M100-S17 method in presence of Tazobactam; method in brief: as §2
[37] = tested on: Klebsiella oxytoca; assay: Antibacterial activity against Klebsiella oxytoca by CLSI M100-S17 method in presence of Tazobactam; method in brief: as §2
[38] = tested on: Klebsiella oxytoca; assay: Antibacterial activity against Klebsiella oxytoca assessed as intermediate isolates by CLSI M100-S17 method in presence of Tazobactam; method in brief: as §2
[39] = tested on: Klebsiella pneumoniae; assay: Antibacterial activity against Klebsiella pneumoniae assessed as resistant isolates by CLSI M100-S17 method in presence of Tazobactam; method in brief: as §1
[40] = tested on: Pseudomonas aeruginosa; assay: Antibacterial activity against Pseudomonas aeruginosa assessed as susceptible isolates by CLSI M100-S17 method in presence of Tazobactam; method in brief: as §2
[41] = tested on: Proteus mirabilis; assay: Antibacterial activity against Proteus mirabilis assessed as susceptible isolates by CLSI M100-S17 method in presence of Tazobactam; method in brief: as §2
[42] = tested on: Proteus mirabilis; assay: Antibacterial activity against Proteus mirabilis assessed as intermediate isolates by CLSI M100-S17 method in presence of Tazobactam; method in brief: as §1
[43] = tested on: Serratia marcescens; assay: Antibacterial activity against Serratia marcescens assessed as intermediate isolates by CLSI M100-S17 method in presence of Tazobactam; method in brief: as §2
[44] = tested on: Escherichia coli; assay: Antibacterial activity against Escherichia coli assessed as intermediate isolates by CLSI M100-S17 method in presence of Tazobactam; method in brief: as §2
[45] = tested on: Acinetobacter baumannii; assay: Antibacterial activity against Acinetobacter baumannii by CLSI M100-S17 method in presence of Tazobactam; method in brief: as §2
[46] = tested on: Pseudomonas aeruginosa; assay: Antibacterial activity against Pseudomonas aeruginosa assessed as intermediate isolates by CLSI M100-S17 method in presence of Tazobactam; method in brief: as §2
[47] = tested on: Klebsiella pneumoniae; assay: Antibacterial activity against Klebsiella pneumoniae assessed as susceptible isolates by CLSI M100-S17 method in presence of Tazobactam; method in brief: as §2
[48] = tested on: Escherichia coli; assay: Antibacterial activity against Escherichia coli assessed as susceptible isolates by CLSI M100-S17 method in presence of Tazobactam; method in brief: as §2
[49] = tested on: Enterobacter cloacae; assay: Antibacterial activity against Enterobacter cloacae assessed as susceptible isolates by CLSI M100-S17 method in presence of Tazobactam; method in brief: as §2
[50] = tested on: Enterobacter cloacae; assay: Antibacterial activity against Enterobacter cloacae by CLSI M100-S17 method in presence of Tazobactam; method in brief: as §2
[51] = tested on: Klebsiella oxytoca; assay: Antibacterial activity against Klebsiella oxytoca assessed as resistant isolates by CLSI M100-S17 method in presence of Tazobactam; method in brief: as §1
[52] = tested on: Escherichia coli; assay: Antibacterial activity against Escherichia coli assessed as resistant isolates by CLSI M100-S17 method in presence of Tazobactam; method in brief: as §1
[53] = tested on: Pseudomonas aeruginosa; assay: Antibacterial activity against Pseudomonas aeruginosa by CLSI M100-S17 method in presence of Tazobactam; method in brief: as §2
[54] = tested on: Serratia marcescens; assay: Antibacterial activity against Serratia marcescens assessed as susceptible isolates by CLSI M100-S17 method in presence of Tazobactam; method in brief: as §2
[55] = tested on: Acinetobacter baumannii; assay: Antibacterial activity against Acinetobacter baumannii assessed as intermediate isolates by CLSI M100-S17 method in presence of Tazobactam; method in brief: as §1
[56] = tested on: Serratia marcescens; assay: Antibacterial activity against Serratia marcescens assessed as resistant isolates by CLSI M100-S17 method in presence of Tazobactam; method in brief: as §1
[57] = tested on: Stenotrophomonas maltophilia; assay: Antibacterial activity against Stenotrophomonas maltophilia by CLSI M100-S17 method in presence of Tazobactam; method in brief: as §2
[58] = tested on: Klebsiella pneumoniae; assay: Antibacterial activity against Klebsiella pneumoniae assessed as intermediate isolates by CLSI M100-S17 method in presence of Tazobactam; method in brief: as §2
[59] = tested on: Moraxella catarrhalis; assay: Antibacterial activity against Moraxella catarrhalis by CLSI M100-S17 method in presence of Tazobactam; method in brief: as §2
[60] = tested on: Klebsiella pneumoniae; assay: Antibacterial activity against Klebsiella pneumoniae by CLSI M100-S17 method in presence of Tazobactam; method in brief: as §2

C[C@@H](O)[C@H]1C(=O)N2C(C(=O)O)=C(S[C@@H]3CN[C@H](C(=O)N(C)C)C3)[C@H](C)[C@H]12 [MEROPENEM]
Activity [1]: 0%
Activity [2]: 100%
Activity [3]: 8.1%
MIC50 [4]: 0.5 µg/mL (≈ 1.3 µM)
MIC90 [4]: 4 µg/mL (≈ 10.4 µM)
Activity [5]: 100%
MIC50 [6]: ≤ 0.06 µg/mL
MIC90 [6]: ≤ 0.06 µg/mL
MIC50 [7]: ≤ 0.06 µg/mL
MIC90 [7]: ≤ 0.06 µg/mL
Activity [8]: 0%
Activity [9]: 100%
Activity [10]: 0%
Activity [11]: 92%
Activity [12]: 0%
Activity [13]: 0%
Activity [14]: 100%
MIC50 [15]: ≤ 0.06 µg/mL
MIC90 [15]: ≤ 0.06 µg/mL
Activity [16]: 8%
Activity [17]: 0%
MIC50 [18]: > 64 µg/mL
MIC90 [18]: > 64 µg/mL
Activity [19]: 4.1%
Activity [20]: 87.8%
MIC50 [21]: ≤ 0.06 µg/mL
MIC90 [21]: ≤ 0.06 µg/mL
MIC50 [22]: ≤ 0.06 µg/mL
MIC90 [22]: ≤ 0.06 µg/mL
MIC50 [23]: 0.5 µg/mL (≈ 1.3 µM)
MIC90 [23]: 8 µg/mL (≈ 20.9 µM)
Activity [24]: 0%
Activity [25]: 100%
Activity [26]: 100%
MIC [27]: ≤ 0.06 µg/mL
MIC50 [27]: ≤ 0.06 µg/mL
MIC90 [27]: ≤ 0.06 µg/mL
MIC50 [28]: ≤ 0.06 µg/mL
MIC90 [28]: ≤ 0.06 µg/mL

CCN1CCN(C(=O)N[C@@H](C(=O)N[C@@H]2C(=O)N3[C@@H]2SC(C)(C)[C@@H]3C(=O)O)c2ccccc2)C(=O)C1=O [PIPERACILLIN]
Activity [29]: 9%
Activity [30]: 7.3%
MIC50 [31]: 2 µg/mL
MIC90 [31]: 64 µg/mL
MIC50 [32]: 2 µg/mL
MIC90 [32]: 8 µg/mL
Activity [33]: 76%
MIC50 [34]: 2 µg/mL
MIC90 [34]: 4 µg/mL
Activity [35]: 90%
Activity [36]: 8.4%
MIC50 [37]: 2 µg/mL
MIC90 [37]: 16 µg/mL
Activity [38]: 1%
Activity [39]: 2%
Activity [40]: 92.7%
Activity [41]: 100%
Activity [42]: 0%
Activity [43]: 4.7%
Activity [44]: 1%
MIC50 [45]: 4 µg/mL
MIC90 [45]: > 512 µg/mL
Activity [46]: 0%
Activity [47]: 96.7%
Activity [48]: 97.6%
Activity [49]: 82.6%
MIC50 [50]: 2 µg/mL
MIC90 [50]: 64 µg/mL
Activity [51]: 9%
Activity [52]: 1.4%
MIC50 [53]: 4 µg/mL
MIC90 [53]: 64 µg/mL
Activity [54]: 94.4%
Activity [55]: 12%
Activity [56]: 0.9%
MIC50 [57]: > 512 µg/mL
MIC90 [57]: > 512 µg/mL
Activity [58]: 1.3%
MIC [59]: ≤ 1 µg/mL
MIC50 [59]: ≤ 1 µg/mL
MIC90 [59]: ≤ 1 µg/mL
MIC50 [60]: 2 µg/mL
MIC90 [60]: 8 µg/mL
